# Bioassay records deposited in PubChem by Johns Hopkins Ion Channel Center.
# RGS4 act: RGS4 potentiators or activators, primary screen, cell-based, HEK293 M3R inducible RGS4, calcium flux | carbachol calcium flux Fluo4; active compounds read low | B-score at 10 µM | 310,000 compounds, 0.92% hits | AID 463111, 2010;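 active means B-score of the integrated calcium signal more than 4 SD below the library mean, with starting fluorescence not abnormally high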;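 further: negative B-score means reduced calcium response which marks RGS4 activation or potentiation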
#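 Assay system: Inducible-RGS4 HEK293 cells carrying M3 receptor | Schedule: Compound preincubation 20 min at room temperature before agonist | Signal: Kinetic calcium fluorescence imaging with Fluo4-AM dye, 2 µM | Read-out basis: B score from integrated fluorescence ratio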
# RGS4 inh: RGS4 inhibitors, primary screen, cell-based, HEK293 M3R inducible RGS4, calcium flux. Regulator of G-protein signaling 4 (Homo sapiens), P49798. Fluo-4 calcium flux; active compounds read high; triggered by carbachol at its EC20. B-score at 10 µM. 310,000 compounds, 0.45% hits. AID 463165, 2010;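 active means B-score, a plate-corrected calcium signal, over three deviations above library mean, with baseline fluorescence within five deviations of library mean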;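 further: RGS4 expression induced by doxycycline in cells with stable M3 receptor; B-score is computed from the integrated fluorescence ratio over baseline after carbachol; higher B-score means a larger calcium signal and so more RGS4 inhibition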
# Target sequence (P49798 whole entry, looked up): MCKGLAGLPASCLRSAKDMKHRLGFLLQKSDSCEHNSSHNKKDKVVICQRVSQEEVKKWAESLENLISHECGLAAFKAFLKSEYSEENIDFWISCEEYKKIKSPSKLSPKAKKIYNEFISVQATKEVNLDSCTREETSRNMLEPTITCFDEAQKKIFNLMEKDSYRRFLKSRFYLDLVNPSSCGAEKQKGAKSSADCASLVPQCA
# MrgX1 PAM: positive allosteric modulators of MrgX1, primary screen, HEK293 cells, Fluo-4 calcium flux | AID 588675, 2011 | Mas-related G-protein coupled receptor member X1 (Homo sapiens), Q96LB2 | B-score at 10 µM | 310,000 compounds, 0.63% hits | FDSS; active compounds read high;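 active means plate-corrected calcium response at least 3 library SD above typical, normal starting fluorescence, not activating the receptor alone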;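 further: compound read alongside a low EC10 to EC30 dose of BAM8-22 agonist; peak minus trough fluorescence over baseline measured at the second addition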
# Target sequence (Q96LB2 whole entry, looked up): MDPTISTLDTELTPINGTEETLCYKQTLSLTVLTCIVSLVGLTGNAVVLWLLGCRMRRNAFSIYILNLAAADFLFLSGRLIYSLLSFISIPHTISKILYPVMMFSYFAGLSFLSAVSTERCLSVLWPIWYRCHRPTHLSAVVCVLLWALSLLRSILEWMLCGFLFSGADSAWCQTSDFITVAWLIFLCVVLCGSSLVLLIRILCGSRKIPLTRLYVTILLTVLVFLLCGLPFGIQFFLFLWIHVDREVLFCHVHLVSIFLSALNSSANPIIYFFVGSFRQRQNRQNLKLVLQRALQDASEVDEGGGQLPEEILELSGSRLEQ
# MrgX1 agonist: agonists of human MrgX1 receptor, primary screen, HEK293 cells, Fluo-4 calcium flux. 310,000 compounds, 0.44% hits. B-score at 10 µM. Fluo-4 calcium fluorescence, agonist mode; active compounds read high. Mas-related G-protein coupled receptor member X1 (Homo sapiens), Q96LB2;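 active means calcium response B-score plate-corrected fluorescence ratio at least 3 library SD, with starting fluorescence B-score inside 5 SD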
#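 Material: MrgX1-expressing HEK293 cells; input: 15,000 cells per well; doses: test compound given as first of three sequential additions; schedule: overnight plating before 1 h dye loading; technique: Fluo-4 NW calcium-flux fluorescence, kinetic read; evaluation: baseline-normalised fluorescence change ratio, B-scored; control set: plate-wise positive and negative controls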
# MrgX1 antag: antagonists of human MrgX1 receptor, primary screen, HEK293 cells, Fluo-4 calcium flux; B-score at 10 µM; 310,000 compounds, 1.3% hits; BAM8-22 antagonism; active compounds read low; Mas-related G-protein coupled receptor member X1 (Homo sapiens), Q96LB2;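 active means calcium-response B-score plate-corrected more than 3 library SD below zero, starting fluorescence within 5 deviations, no agonist response on first addition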;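 further: peak minus trough fluorescence over baseline after final BAM8-22 challenge near maximal dose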
# MrgX1 ant reconf: MrgX1 receptor antagonists, duplicate retest, confirmation, HEK293 cells, Fluo-4 calcium flux. shares compounds with MrgX1 antag. BAM8-22 calcium flux; active compounds read low. remaining BAM8-22 calcium response % of control (active compounds read low), % at 10 µM. 2,300 compounds, 19% hits. AID 602420, 2012;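 active means remaining agonist calcium response no higher than 100% minus 3 SD of agonist-only control wells, with starting fluorescence near control levels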;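 further: agonist BAM8-22 given at a near maximal EC90 to ECmax level; peak minus minimum fluorescence divided by baseline after agonist addition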
# HEK293 Ca flux: nonspecific calcium signal in parental HEK293, confirmation, counter-screen for MrgX1 antagonist project, parental HEK293 cells, Fluo-4 calcium flux; shares compounds with MrgX1 antag; Fluo-4 calcium fluorescence, FDSS; fluorescence ratio F(max-min)/F0 at 10 µM; 4,000 compounds, 2% hits; AID 624111, 2012;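 active means duplicate-averaged calcium fluorescence ratio at least three times the standard deviation of buffer wells, a nonspecific response in parental cells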
# HEK293 Ca counter: calcium response in parental HEK293 cells, primary screen, counter-screen for MrgX1 allosteric activator project, cell-based, Fluo-4 calcium flux, duplicate | shares compounds with MrgX1 antag | Fluo-4 fluorescence ratio; active compounds read high | fluorescence ratio F(max-min)/F0 at 10 µM | 4,000 compounds, 0.4% hits | AID 624114, 2012;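 active means calcium fluorescence ratio, averaged over duplicates, at least 3 SD of the buffer-well ratio, meaning a nonspecific response in receptor-free cells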;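 further: untransfected parental HEK293 lacking MrgX1 used as counterscreen for MrgX1 allosteric activators; fluorescence change taken during the second addition on a kinetic imager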
# HEK293 Ca cntr2: calcium response in parental HEK293 cells, primary screen, counter-screen for MrgX1 agonist project, cell-based, Fluo-4 calcium flux, duplicate, agonist mode; shares compounds with MrgX1 antag; Fluo-4 calcium fluorescence (FDSS); active compounds read high; fluorescence ratio F(max-min)/F0 at 10 µM; 4,000 compounds, 8.7% hits; AID 624115, 2012;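 active means calcium fluorescence ratio at least three times the spread of buffer wells, meaning a non-specific response in parental cells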
# * marks the source's active call; other numbers are inactive results; i = inactive; nt = not tested or not shown. Rows were chosen to be rich in hits. Some 3.5% of all compounds tested hit in one or more screens of this group.
SMILES,RGS4 act,RGS4 inh,MrgX1 PAM,MrgX1 agonist,MrgX1 antag,MrgX1 ant reconf,HEK293 Ca flux,HEK293 Ca counter,HEK293 Ca cntr2
N#CC1(NC(=O)CN2CCN(S(=O)(=O)c3ccccc3F)CC2)CCCC1,i,i,i,i,-4.9*,i,i,i,i
O=C(Cn1c(C(F)(F)F)nc2ccccc21)Nc1ccccc1C(=O)O,i,i,i,i,-5.8*,i,i,i,i
CCOC(=O)c1c(C)[n+]([O-])c2ccc3c(non3O)c12,i,i,i,i,i,nt,nt,nt,nt
COCCc1ncc(CN2CCC(C(=O)Nc3cccc(-c4cscn4)c3)CC2)cn1,i,i,i,i,i,nt,nt,nt,nt
CCN1C(=O)c2cccc3c(S(=O)(=O)Nc4ccncc4)ccc1c23,i,i,i,i,i,nt,nt,nt,nt
CC1C(=O)NN=C1C(=O)N/N=C/c1cccs1 (stereo not drawn),i,i,i,i,-11*,i,i,i,i
O=C(CSc1ccccn1)Nc1ccc(Br)cn1,i,i,i,i,-5.3*,i,i,i,i
CC(=O)Nc1ccc(NS(=O)(=O)C(F)(F)F)cc1,i,i,i,i,-8.7*,i,i,i,i
O=C(OC1CCCCC1=O)c1ccc(S(=O)(=O)Nc2ccccc2)cc1 (stereo not drawn),i,i,i,i,-5.4*,i,i,i,i
O=C(NC(=S)Nc1ccccc1N1CCCC1)c1cccs1,i,i,i,i,i,nt,nt,nt,nt
CN(Cc1ccco1)S(=O)(=O)c1cc(F)ccc1CN1C(=O)c2cccnc2C1=O,i,i,i,i,-4.9*,i,i,i,i
COc1ccc(S(=O)(=O)N2CCCCC2)cc1NC(=O)c1ccc2ccccc2n1,i,i,i,i,i,nt,nt,nt,nt
CCN(CC(=O)Nc1c(F)cccc1F)C(=O)C1CCN(c2ncnc3sc(C)c(C)c23)CC1,i,i,i,i,-8.2*,i,i,i,i
Cc1ccc2nc(-c3ccc(NC(=O)CSc4ccccc4)cc3)[nH]c2c1,i,i,i,i,-5.3*,i,i,i,i
NC(=O)c1cnn2c(C(F)(F)F)cc(-c3ccccc3)nc12,i,i,i,i,i,nt,nt,nt,nt
O=C(NCc1ccco1)c1cnn2c(C(F)(F)F)cc(-c3ccccc3)nc12,i,i,i,i,-4.7*,i,i,i,i
CC(=O)Nc1ccc(NC(=O)CC(C)n2ccnc2)cc1 (stereo not drawn),i,i,i,i,-7*,i,i,i,i
COc1ccc(NC(=O)CSc2ccc3nnc(-c4ccccn4)n3n2)cc1,i,i,i,i,i,nt,nt,nt,nt
COc1ccc(/C(N)=N/OC(=O)Cc2cccs2)cc1OC,i,i,i,i,i,nt,nt,nt,nt
O=C(CNC(=O)c1ccc(Br)o1)NCc1ccc(Cl)cc1Cl,i,i,i,i,-4.8*,i,i,i,i
Cc1ccc(NC(=O)N2CCN(C(=O)C3CCCO3)CC2)cc1 (stereo not drawn),i,i,i,i,-5.9*,i,i,i,i
